As usually defined, the pKa is the negative logarithm of the acid dissociation constant.

From ChEMBL document CHEMBL1123158, “Synthesis and quantitative structure-activity relationships of antiallergic 2-hydroxy-N-1H-tetrazol-5-ylbenzamides and N-(2-hydroxyphenyl)-1H-tetrazole-5-carboxamides” (J Med Chem, 1986) come the findings set out here.

Data set [1] is described as follows: The function log (MrI) where M, is the molecular weight of the test compound and I is its activity relative to the reference compound 1, expresses the biological activity in molar terms. The data set is classed as functional. In short, it runs like this: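 Relative activity I from iv rat PCA 100%-inhibition comparison with M&B 22,948, converted to molar terms as log(Mr·I) using the compound's molecular weight.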

The test system of data set [2] is Rattus norvegicus. Put plainly: Antiallergic activity in the rat PCA test following iv administration relative to M&B 22,948, the dose of which was 0.1 mg/kg for 100% inhibition. The data set is classed as functional.
In data set [3] the test system is Rattus norvegicus. Nature of the data set: Inhibitory dose in the rat PCA test following oral administration. The data set is classed as functional. Particulars: read-out: ID50 (the source's name).
The species named for data set [4] is Rattus norvegicus. Nature of the data set: Biological activity. The data set is classed as functional.
The test system of data set [5] is Rattus norvegicus. Put plainly: Inhibitory dose in the rat PCA test following iv administration. Particulars: read-out: ID50 (the source's name). It is filed as functional.
Data set [6] in a line: Association constant at 25 degree C in aqueous media. The data set is classed as ADME. In short, it runs like this:
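Spectroscopic method in aqueous buffer at 25 °C. Values are thermodynamic pKa's corrected for the ionic strength of the buffer solutions.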

Turning to `CCOC(=O)c1cc(C)cc(NC(=O)c2nn[nH]n2)c1O`, the Log MrI in data set [1] stood at 3.46. Further, the Relative activity with Rattus norvegicus [2] turned out to be 10.
`CC(=O)c1cc(F)cc(NC(=O)c2nnn[nH]2)c1O` [EFLUMAST]: the ED50 in the data set with Rattus norvegicus [3] was found to be 0.16 mg/kg; in the data set with Rattus norvegicus [5] it was 4 µg/kg. The “Log [MrI]” value in the data set listed under Rattus norvegicus [4] is 3.724. For the same compound, the Relative activity in the data set with Rattus norvegicus [2] amounted to 20.
Turning to `CC(=O)c1cc(F)cc(C(=O)Nc2nnn[nH]2)c1O`, the “Log [MrI]” value in the data set listed under Rattus norvegicus [4] came to 2.123. Also, the pKa in data set [6] (aqueous media, read-out: pKa) turned out to be 4.2; in data set [6] (buffer) it was 7.1. For the same compound, the Relative activity with Rattus norvegicus [2] is reported as 0.5.
On to `O=C(Nc1nn[nH]n1)c1cc(O)ccc1O`, for which, in data set [1], the Log MrI is 1.34. Also, the Relative activity in the data set on Rattus norvegicus [2] is listed as 0.1.
For `COC(=O)c1cc(C)cc(NC(=O)c2nn[nH]n2)c1O` the same measures were 2.74 and 2.
Turning to `O=C(Nc1nn[nH]n1)c1cc([N+](=O)[O-])ccc1O`, in data set [1], the Log MrI came out at 2.1. For the same compound, the Relative activity in the data set with Rattus norvegicus [2] came out at 0.5.
On the same counts, the results for `CC(=O)Nc1cc(NC(=O)c2nn[nH]n2)c(O)c(C(C)=O)c1` are 2.19 and 0.5.
On the same counts, the results for `Cc1cc(NC(=O)c2nn[nH]n2)c(O)c(C(=O)O)c1` are 1.72 and 0.2.
`CCC(=O)c1cc(CC)cc(C(=O)Nc2nn[nH]n2)c1O`: the “Log [MrI]” value in the data set filed under Rattus norvegicus [4] was determined as 2.34. The Relative activity with Rattus norvegicus [2] was 0.75.
